The text below walks through data of ChEMBL document CHEMBL4049407, “Positional Scanning Identifies the Molecular Determinants of a High Affinity Multi-Leucine Inhibitor for Furin and PACE4” (J Med Chem, 2017).

The target in assay [1] is T1, Proprotein convertase subtilisin/kexin type 6 (Homo sapiens, UniProt P29122).
T1 sequence (P29122 whole entry): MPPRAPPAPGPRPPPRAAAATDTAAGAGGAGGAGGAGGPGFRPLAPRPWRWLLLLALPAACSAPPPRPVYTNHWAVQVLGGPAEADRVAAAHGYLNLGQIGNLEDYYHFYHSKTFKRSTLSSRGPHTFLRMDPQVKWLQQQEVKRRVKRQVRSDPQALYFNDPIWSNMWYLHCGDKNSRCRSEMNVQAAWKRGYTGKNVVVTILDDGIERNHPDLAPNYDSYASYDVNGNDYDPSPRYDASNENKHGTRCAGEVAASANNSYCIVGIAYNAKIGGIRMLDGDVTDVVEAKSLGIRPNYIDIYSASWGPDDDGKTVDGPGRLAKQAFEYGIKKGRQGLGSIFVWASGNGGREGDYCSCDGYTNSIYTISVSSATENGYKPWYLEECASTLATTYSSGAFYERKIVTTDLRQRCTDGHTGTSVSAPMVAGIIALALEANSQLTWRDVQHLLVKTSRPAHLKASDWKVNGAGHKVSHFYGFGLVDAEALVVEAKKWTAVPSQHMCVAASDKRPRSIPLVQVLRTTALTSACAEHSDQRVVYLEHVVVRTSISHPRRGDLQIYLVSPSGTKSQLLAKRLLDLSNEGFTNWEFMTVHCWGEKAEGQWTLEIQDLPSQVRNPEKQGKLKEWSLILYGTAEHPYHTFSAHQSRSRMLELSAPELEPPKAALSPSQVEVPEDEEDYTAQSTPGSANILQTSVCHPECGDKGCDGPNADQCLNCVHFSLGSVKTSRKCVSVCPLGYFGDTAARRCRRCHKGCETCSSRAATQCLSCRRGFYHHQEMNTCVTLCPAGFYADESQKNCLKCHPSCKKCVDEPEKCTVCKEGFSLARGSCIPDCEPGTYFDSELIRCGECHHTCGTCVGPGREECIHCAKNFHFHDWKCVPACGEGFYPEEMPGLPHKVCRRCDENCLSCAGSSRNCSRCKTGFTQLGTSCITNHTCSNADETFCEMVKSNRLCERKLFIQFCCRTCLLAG
The assay can be described thus: Inhibition of recombinant human PACE4 expressed in drosophila S2 cells using pyrGlu-Arg-Thr-Lys-Arg-7-amido-4-methylcoumarin as substrate after 60 mins by spectrofluorometry method. It counts as cell-based. In outline:
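Human recombinant purified PACE4 at 2 units/100 µL (20.18 nM), in 20 mM BisTris pH 6.5, 1 mM CaCl2, 1.8 mg/mL BSA. Substrate 100 µM, KM 4.035 µM. Inhibitor 1 nM to 10 µM; 60 min at 37°C. Fluorescence ex 370 / em 460 nm. Ki by Morrison tight-binding equation; three independent experiments, mean ± SD.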

In a further assay the target is Furin (Homo sapiens, UniProt P09958). The assay can be described thus: Inhibition of recombinant human furin expressed in drosophila S2 cells using pyrGlu-Arg-Thr-Lys-Arg-7-amido-4-methylcoumarin as substrate after 60 mins by spectrofluorometry method. Format: cell-based. In outline:
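Human recombinant purified furin at 2 units/100 µL (0.54 nM), in 100 mM HEPES pH 7.5, 1 mM CaCl2, 1 mM β-mercaptoethanol, 1.8 mg/mL BSA. His-containing peptides run instead in 20 mM BisTris pH 6.5 with the same additives. Substrate 100 µM, KM 5.04 µM. Inhibitor 1 nM to 10 µM; 60 min at 37°C. Fluorescence ex 370 / em 460 nm. Ki by Morrison equation; triplicate experiments, mean ± SD.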

Another assay is filed under the species Homo sapiens. Put plainly: Selectivity index, ratio of Ki for recombinant human furin expressed in drosophila S2 cells to Ki for recombinant human PACE4 expressed in drosophila S2 cells. It counts as cell-based. Summed up: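 Ratio Ki(furin)/Ki(PACE4). […] PACE4 buffer was BisTris pH 6.5; furin buffer was HEPES pH 7.5, or BisTris pH 6.5 for His peptides. Ki fitted by Morrison equation from three independent experiments.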

For a further assay, the system named is DU-145. The assay can be described thus: Antiproliferative activity against human DU145 cells assessed as reduction in metabolic activity at 25 to 100 uM after 72 hrs by MTT assay. Format: functional, cell-based. Summed up:
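First-pass MTT screen of each library peptide on DU145 cells (RPMI 1640, 5% FBS, 1500 cells/well, poly-L-lysine plates). Peptides added 24 h after seeding at 25, 50 and 100 µM in fresh serum medium for 72 h. MTT 1 mg/mL for 4 h; 2-propanol HCl solubilisation. Activity normalised to water vehicle. Mean ± SEM of at least two independent experiments.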

Molecules are shown by their SMILES. pKi: −log10 of the molar value. Calls of active or inactive are those of the source. How the calls were made is not given here. Peptide text beside a SMILES is read from it. * marks the point of attachment. NH(4-amidinobenzyl) = N=C(N)c1ccc(CN*)cc1

Furin, sequence (P09958 whole entry): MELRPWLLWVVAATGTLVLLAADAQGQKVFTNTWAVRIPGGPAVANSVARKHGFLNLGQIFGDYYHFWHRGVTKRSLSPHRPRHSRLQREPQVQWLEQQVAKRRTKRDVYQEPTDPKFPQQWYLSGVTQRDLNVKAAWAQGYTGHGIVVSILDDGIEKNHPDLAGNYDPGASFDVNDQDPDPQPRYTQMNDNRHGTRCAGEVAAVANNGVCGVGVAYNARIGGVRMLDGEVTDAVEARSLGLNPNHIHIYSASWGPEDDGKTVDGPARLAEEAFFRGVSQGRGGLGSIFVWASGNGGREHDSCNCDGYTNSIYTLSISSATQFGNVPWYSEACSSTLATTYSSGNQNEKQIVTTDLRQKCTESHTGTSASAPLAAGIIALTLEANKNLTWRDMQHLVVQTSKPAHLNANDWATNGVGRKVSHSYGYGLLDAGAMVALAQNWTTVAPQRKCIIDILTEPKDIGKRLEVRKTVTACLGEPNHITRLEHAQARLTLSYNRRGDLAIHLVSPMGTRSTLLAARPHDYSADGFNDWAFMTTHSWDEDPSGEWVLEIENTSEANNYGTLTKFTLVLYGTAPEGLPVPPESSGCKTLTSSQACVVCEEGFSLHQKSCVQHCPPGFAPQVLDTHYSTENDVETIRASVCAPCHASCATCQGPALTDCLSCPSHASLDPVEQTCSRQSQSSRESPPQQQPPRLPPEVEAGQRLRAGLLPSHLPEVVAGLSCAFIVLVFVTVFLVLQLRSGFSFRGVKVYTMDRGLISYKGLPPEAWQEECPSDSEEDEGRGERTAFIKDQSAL

Regarding `CC(=O)N[C@@H](C)C(=O)N[C@@H](CC(C)C)C(=O)N[C@@H](CC(C)C)C(=O)N[C@@H](CC(C)C)C(=O)N[C@@H](CCCNC(=N)N)C(=O)N[C@H](C(=O)N[C@@H](CCCCN)C(=O)NCc1ccc(C(=N)N)cc1)C(C)C` (Ac-ALLLRVK-{NH(4-amidinobenzyl)}), the pKi was 8.82 in assay [1] and 8.52 at Furin. For the same molecule, the Ratio Ki in the assay filed under Homo sapiens stood at 2. In addition, the outcome with DU-145 was inactive.

On to `CC(=O)NCC(=O)N[C@@H](CC(C)C)C(=O)N[C@@H](CC(C)C)C(=O)N[C@@H](CC(C)C)C(=O)N[C@@H](CCCNC(=N)N)C(=O)N[C@H](C(=O)N[C@@H](CCCCN)C(=O)NCc1ccc(C(=N)N)cc1)C(C)C` (Ac-GLLLRVK-{NH(4-amidinobenzyl)}), for which the pKi (in assay [1]; at Furin) was 8.52 each time. For the same molecule, in the assay filed under Homo sapiens, the Ratio Ki is 1. Moreover, in the assay with DU-145, the outcome was inactive.

For the molecule `CC(=O)N[C@@H](Cc1cnc[nH]1)C(=O)N[C@@H](CC(C)C)C(=O)N[C@@H](CC(C)C)C(=O)N[C@@H](CC(C)C)C(=O)N[C@@H](CCCNC(=N)N)C(=O)N[C@H](C(=O)N[C@@H](CCCCN)C(=O)NCc1ccc(C(=N)N)cc1)C(C)C` (Ac-HLLLRVK-{NH(4-amidinobenzyl)}), the pKi in assay [1] is 8.89; on Furin, 8.74. Further, in the assay listed under Homo sapiens, the Ratio Ki is 1.4. In the assay on DU-145, the outcome was inactive.

For the molecule `CC(=O)N[C@@H](CCCCN)C(=O)N[C@@H](CC(C)C)C(=O)N[C@@H](CC(C)C)C(=O)N[C@@H](CC(C)C)C(=O)N[C@@H](CCCNC(=N)N)C(=O)N[C@H](C(=O)N[C@@H](CCCCN)C(=O)NCc1ccc(C(=N)N)cc1)C(C)C` (Ac-KLLLRVK-{NH(4-amidinobenzyl)}), the pKi was 9.52 in assay [1] and 9.40 at Furin. Moreover, the Ratio Ki in the assay listed under Homo sapiens was determined as 1.3. The result in the assay on DU-145 was inactive.

As to `CC(=O)N[C@@H](CC(C)C)C(=O)N[C@@H](C)C(=O)N[C@@H](CC(C)C)C(=O)N[C@@H](CC(C)C)C(=O)N[C@@H](CCCNC(=N)N)C(=O)N[C@H](C(=O)N[C@@H](CCCCN)C(=O)NCc1ccc(C(=N)N)cc1)C(C)C` (Ac-LALLRVK-{NH(4-amidinobenzyl)}), the results for the pKi (in assay [1]; at Furin) were 8.70 and 8.82, respectively. For the same molecule, the Ratio Ki in the assay filed under Homo sapiens turned out to be 0.8. Further, the outcome in the assay with DU-145 was inactive.

On to `CC(=O)N[C@@H](CC(C)C)C(=O)N[C@@H](CC(=O)O)C(=O)N[C@@H](CC(C)C)C(=O)N[C@@H](CC(C)C)C(=O)N[C@@H](CCCNC(=N)N)C(=O)N[C@H](C(=O)N[C@@H](CCCCN)C(=O)NCc1ccc(C(=N)N)cc1)C(C)C` (Ac-LDLLRVK-{NH(4-amidinobenzyl)}), for which the values for the pKi (in assay [1]; on Furin) were 7.10 and 7.30, respectively. The Ratio Ki in the assay filed under Homo sapiens turned out to be 0.6. In the assay with DU-145, the outcome was inactive.

For the molecule `CC(=O)N[C@@H](CC(C)C)C(=O)N[C@@H](CCC(=O)O)C(=O)N[C@@H](CC(C)C)C(=O)N[C@@H](CC(C)C)C(=O)N[C@@H](CCCNC(=N)N)C(=O)N[C@H](C(=O)N[C@@H](CCCCN)C(=O)NCc1ccc(C(=N)N)cc1)C(C)C` (Ac-LELLRVK-{NH(4-amidinobenzyl)}), the pKi in assay [1] is 7.29; on Furin, 7.64. The Ratio Ki in the assay listed under Homo sapiens came to 0.5. The result in the assay on DU-145 was inactive.

With `CC(=O)N[C@@H](CC(C)C)C(=O)NCC(=O)N[C@@H](CC(C)C)C(=O)N[C@@H](CC(C)C)C(=O)N[C@@H](CCCNC(=N)N)C(=O)N[C@H](C(=O)N[C@@H](CCCCN)C(=O)NCc1ccc(C(=N)N)cc1)C(C)C` (Ac-LGLLRVK-{NH(4-amidinobenzyl)}), the pKi in assay [1] is 8.70; on Furin, 8.52. In addition, the Ratio Ki in the assay filed under Homo sapiens turned out to be 1.5. The result in the assay on DU-145 was inactive.

In the case of `CC(=O)N[C@@H](CC(C)C)C(=O)N[C@@H](Cc1cnc[nH]1)C(=O)N[C@@H](CC(C)C)C(=O)N[C@@H](CC(C)C)C(=O)N[C@@H](CCCNC(=N)N)C(=O)N[C@H](C(=O)N[C@@H](CCCCN)C(=O)NCc1ccc(C(=N)N)cc1)C(C)C` (Ac-LHLLRVK-{NH(4-amidinobenzyl)}), the values for the pKi (in assay [1]; on Furin) were 8.52 and 8.33, respectively. The Ratio Ki in the assay listed under Homo sapiens is 1.6. Moreover, the outcome with DU-145 was inactive.

For the molecule `CC(=O)N[C@@H](CC(C)C)C(=O)N[C@@H](CCCCN)C(=O)N[C@@H](CC(C)C)C(=O)N[C@@H](CC(C)C)C(=O)N[C@@H](CCCNC(=N)N)C(=O)N[C@H](C(=O)N[C@@H](CCCCN)C(=O)NCc1ccc(C(=N)N)cc1)C(C)C` (Ac-LKLLRVK-{NH(4-amidinobenzyl)}), the pKi was 9.30 in assay [1] and 9.22 at Furin. For the same molecule, the Ratio Ki in the assay listed under Homo sapiens is 1.2. The result in the assay on DU-145 was inactive.

As to `CC(=O)N[C@@H](CC(C)C)C(=O)N[C@@H](CC(C)C)C(=O)N[C@@H](C)C(=O)N[C@@H](CC(C)C)C(=O)N[C@@H](CCCNC(=N)N)C(=O)N[C@H](C(=O)N[C@@H](CCCCN)C(=O)NCc1ccc(C(=N)N)cc1)C(C)C` (Ac-LLALRVK-{NH(4-amidinobenzyl)}), the pKi in assay [1] was 7.52; at Furin, 7.96. In addition, the Ratio Ki in the assay filed under Homo sapiens is 0.4. The outcome in the assay on DU-145 was inactive.

With `CC(=O)N[C@@H](CC(C)C)C(=O)N[C@@H](CC(C)C)C(=O)N[C@@H](CC(=O)O)C(=O)N[C@@H](CC(C)C)C(=O)N[C@@H](CCCNC(=N)N)C(=O)N[C@H](C(=O)N[C@@H](CCCCN)C(=O)NCc1ccc(C(=N)N)cc1)C(C)C` (Ac-LLDLRVK-{NH(4-amidinobenzyl)}), the pKi (in assay [1]; on Furin) was 6.85 throughout. Further, in the assay filed under Homo sapiens, the Ratio Ki came out at 1. Further, in the assay with DU-145, the outcome was inactive.

In the case of `CC(=O)N[C@@H](CC(C)C)C(=O)N[C@@H](CC(C)C)C(=O)N[C@@H](CCC(=O)O)C(=O)N[C@@H](CC(C)C)C(=O)N[C@@H](CCCNC(=N)N)C(=O)N[C@H](C(=O)N[C@@H](CCCCN)C(=O)NCc1ccc(C(=N)N)cc1)C(C)C` (Ac-LLELRVK-{NH(4-amidinobenzyl)}), the pKi in assay [1] was 7.22; at Furin it was 7.30. In addition, the Ratio Ki in the assay filed under Homo sapiens amounted to 0.8. Also, in the assay with DU-145, the outcome was inactive.

Turning to `CC(=O)N[C@@H](CC(C)C)C(=O)N[C@@H](CC(C)C)C(=O)NCC(=O)N[C@@H](CC(C)C)C(=O)N[C@@H](CCCNC(=N)N)C(=O)N[C@H](C(=O)N[C@@H](CCCCN)C(=O)NCc1ccc(C(=N)N)cc1)C(C)C` (Ac-LLGLRVK-{NH(4-amidinobenzyl)}), the values for the pKi (in assay [1]; on Furin) were 7.68 and 7.78, respectively. For the same molecule, the Ratio Ki in the assay listed under Homo sapiens was found to be 0.8. In addition, the result in the assay on DU-145 was inactive.

As to `CC(=O)N[C@@H](CC(C)C)C(=O)N[C@@H](CC(C)C)C(=O)N[C@@H](Cc1cnc[nH]1)C(=O)N[C@@H](CC(C)C)C(=O)N[C@@H](CCCNC(=N)N)C(=O)N[C@H](C(=O)N[C@@H](CCCCN)C(=O)NCc1ccc(C(=N)N)cc1)C(C)C` (Ac-LLHLRVK-{NH(4-amidinobenzyl)}), the pKi is 8.74 in assay [1] and 8.32 on Furin. In the assay listed under Homo sapiens, the Ratio Ki turned out to be 2.7. In the assay on DU-145, the result was inactive.

`CC(=O)N[C@@H](CC(C)C)C(=O)N[C@@H](CC(C)C)C(=O)N[C@@H](CCCCN)C(=O)N[C@@H](CC(C)C)C(=O)N[C@@H](CCCNC(=N)N)C(=O)N[C@H](C(=O)N[C@@H](CCCCN)C(=O)NCc1ccc(C(=N)N)cc1)C(C)C` (Ac-LLKLRVK-{NH(4-amidinobenzyl)}): the pKi in assay [1] was 8.66; on Furin, 8.40. Moreover, in the assay filed under Homo sapiens, the Ratio Ki came out at 1.8. Besides, in the assay on DU-145, the outcome was inactive.

What is called pKi is −log10 of the Ki, conventionally taken in molar units.
